SENP7 inh: inhibitors of human SENP7 protease. recombinant SENP7, Z-RLRGG-aminoluciferin luminescence, 40 min. inhibition, % at 5 µM. 330,000 compounds, 1.5% hits;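 active = inhibition above about 50% at the single test dose, limit read from the data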
SENP1 inh: SENP1 (human) catalytic domain inhibition | inhibition, % at 10 µM | Q9P0U3 | AID 624204 | 360,000 compounds, 0.21% hits | recombinant SENP1 catalytic domain, CyPet-SUMO1-YPet FRET cleavage;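 active = inhibition at least 30% at 10 µM, raw YFP signal under a set limit, fluorescence ratio 0.5 to 1.5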
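Material – human SENP1 catalytic domain · Input – SENP1 enzyme, 20 pM final · Compound dosing – single concentration of 10 µM compound, 0.5% DMSO final · Timing – enzyme reaction for 50 min at room temperature, dark · Measured by – FRET fluorescence in CFP and YFP emission channels · Control set – no-enzyme wells low, DMSO-plus-enzyme wells high control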
Platelet DG rel: platelet dense granule release activity. inhibition, %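 (compounds screened at 7.5 µM in platelet-rich plasma)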. human platelet-rich plasma, SFLLRN dense granule ATP release, luminescence. 300,000 compounds, 0.22% hits;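 active = mean replicate score, as percent of positive control, at or above 50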
SENP6 inh: SENP6 protease inhibition. Q9GZR1. Recombinant SENP6 catalytic domain, aminoluciferin luminescence. inhibition, % at 10 µM. 330,000 compounds, 1.8% hits. AID 2599;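 active = inhibition above about 50% at the single tested dose, limit read from the data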
Target sequence (Q9GZR1 628-1112 limits assumed): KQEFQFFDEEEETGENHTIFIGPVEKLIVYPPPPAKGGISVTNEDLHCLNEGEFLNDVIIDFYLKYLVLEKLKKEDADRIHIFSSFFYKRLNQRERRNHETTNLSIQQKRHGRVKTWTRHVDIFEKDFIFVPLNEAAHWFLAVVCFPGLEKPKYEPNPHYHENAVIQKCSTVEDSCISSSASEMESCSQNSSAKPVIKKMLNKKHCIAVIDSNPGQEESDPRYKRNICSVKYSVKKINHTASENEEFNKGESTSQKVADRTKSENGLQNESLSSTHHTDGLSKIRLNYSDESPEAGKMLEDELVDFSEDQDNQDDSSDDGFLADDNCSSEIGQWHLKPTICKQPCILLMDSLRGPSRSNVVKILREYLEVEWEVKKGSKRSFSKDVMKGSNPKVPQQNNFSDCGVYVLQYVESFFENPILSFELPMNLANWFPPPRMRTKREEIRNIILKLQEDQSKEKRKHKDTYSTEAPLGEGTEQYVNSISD
SENP8 block-1: blocks human SENP8 cleavage of Nedd8 substrate; 360,000 compounds, 0.64% hits; inhibition, % at 20 µM; AID 602440; recombinant SENP8, Nedd8 substrate fluorescence; Q96LD8; in the data active = inhibition mostly above about 40%, no sharp cut-off; inactive = mostly below about 27%
SENP8 block-2: SENP8 protease inhibition; AID 2540; Q96LD8; purified SENP8, Z-RLRGG-aminoluciferin cleavage, luminescence; 330,000 compounds, 1.2% hits; inhibition, % at 10 µM; in the data active = inhibition above about 50%
SENP8 inh conf: SENP8 (human) inhibition, single concentration confirmation; shares compounds with SENP8 block-1; purified SENP8, Nedd8-AMC/pro-Nedd8 cleavage fluorescence, 30 min; inhibition, % at 25 µM; 1,400 compounds, 15% hits; in the data active = inhibition mostly above about 39%, no sharp cut-off; inactive = mostly below about 34%
Of the large screens only hits and unclear results are named; the others gave an inactive call (follow-up assays come after a bar, where shown). Most compounds without a hit are left out; they make up all but 2.6% or so of the library.

COc1ccc2c(c1)NC(=O)CC(c1ccccc1)=N2	none
O=[N+]([O-])c1ccc(C=NNC(=S)NN=Cc2ccc([N+](=O)[O-])cc2)cc1	SENP8 block-1 70.1 (no result: SENP7 inh, Platelet DG rel, SENP6 inh, SENP8 block-2) | SENP8 inh conf inactive
Cc1ccc2nc(N(CCCN(C)C)C(=O)c3ccc4ncsc4c3)sc2c1	none
Cc1nnc(N/N=C/c2cccc(C(F)(F)F)c2)n1N	SENP8 block-1 49 | SENP8 inh conf inactive
O=C(CN1CCN(C(=O)N2CCOCC2)CC1)Nc1ccc(Br)cc1	SENP8 block-1 40.9 | SENP8 inh conf inactive
O=C(Nc1c(C(=O)Nc2cccc(F)c2)oc2ccccc12)c1ccc2c(c1)OCO2	none
O=C(Nc1cccc(-c2ccc(N3CCOCC3)nn2)c1)c1ccc([N+](=O)[O-])cc1	none
CC(=O)Nc1ccc(N=c2cc([N+](=O)[O-])cc(Cl)n2O)cc1	SENP8 block-1 51.3 | SENP8 inh conf inactive
CCN(CC)CC(=O)Nc1ccc2c(c1)N(C(=O)CN(CC)CC)c1ccccc1CC2	SENP8 block-1 40 | SENP8 inh conf 55
CCOc1ccc(/C=C2\SC(=S)N(C(C(=O)O)c3ccccc3)C2=O)cc1OC (stereo not given)	none
CC1(C)CC2(CCO1)C(Nc1ccccc1)=NC(=S)N2CC(N)=O (stereo not given)	SENP8 block-1 45 | SENP8 inh conf inactive
CC(c1c(O)c2ccccc2[nH]c1=O)C1(C)CCC(O)C(C)(C)O1 (stereo not given)	SENP8 block-1 44 | SENP8 inh conf inactive
Cc1cccc(NS(=O)(=O)c2cc(C(=O)OCC(=O)Nc3cc(C)on3)ccc2C)c1	SENP8 block-1 41.2 | SENP8 inh conf inactive
CC(C)c1ccc(C2(C)NC(=O)N(CC(=O)NC3CCCC(C)C3C)C2=O)cc1 (stereo not given)	none (no result: Platelet DG rel)
COC(=O)c1cc(-c2ccc(OC)c(OC)c2)n[nH]1	none
CC1Cc2ccccc2N1C(=O)COC(=O)c1ccc([N+](=O)[O-])o1 (stereo not given)	SENP8 block-1 42 (no result: Platelet DG rel) | SENP8 inh conf 80
CC(=O)Nc1ccc(S(=O)(=O)N2C(=O)c3cccc4cccc2c34)cc1	none (no result: SENP1 inh, SENP8 block-1)
CCOc1ccc(N=Nc2c(=O)[nH]n3c(=O)c4c([nH]c23)CCCC4)cc1	SENP8 block-1 53.5 | SENP8 inh conf inactive
Cc1ccc(Cn2cc(/C=C/C(=O)O)c(-c3ccccc3)n2)cc1	SENP8 block-1 43.0 | SENP8 inh conf inactive
COc1ccc(C(=O)O/N=C(\N)c2ccncc2)cc1OC	none
Cc1ccc(-c2csc3nc[nH]c(=O)c23)cc1	none
C=CCS(=O)(=O)c1cccc2cccnc12	none
COC(=O)CNC(=O)c1ccc(NS(=O)(=O)c2cc([N+](=O)[O-])ccc2Cl)cc1	none
O=[N+]([O-])c1ccc(C=NNC(=S)Nc2ccc(F)cc2)cc1	none (no result: SENP7 inh, Platelet DG rel, SENP6 inh, SENP8 block-2)
COCCOc1cc(-n2ccnc2SC)c(Cl)cc1Cl	none
COC(=O)c1ccc(OCC(O)CN2CCOCC2)cc1 (stereo not given)	none
O=C(O)c1ccccc1COc1ccccc1Cl	none
Cc1cccc(S(=O)(=O)NC(=O)C2(C)CCN2C(=O)CC2CCCCC2)c1 (stereo not given)	none (no result: SENP7 inh, Platelet DG rel, SENP6 inh, SENP8 block-2)
CCCS(=O)(=O)NC(=O)C1(C)CCCN(C(=O)c2oc3ccccc3c2C)C1 (stereo not given)	none (no result: SENP7 inh, Platelet DG rel, SENP6 inh, SENP8 block-2)
O=C(C(=O)c1ccc(O)cc1)c1ccccc1	none
O=C(Cc1cccc(NC(=O)C2CCCN(C(=O)C3CCC3)C2)c1)Nc1ccc(C(=O)N2CCCCC2)cc1 (stereo not given)	none (no result: SENP7 inh, Platelet DG rel, SENP6 inh, SENP8 block-2)
CC(=O)C1=C(C)OC2(O)c3ccccc3C(=O)C12O (stereo not given)	SENP8 block-1 88 | SENP8 inh conf 95
COc1cc(CNn2nnnc2N)ccc1OCc1c(Cl)cccc1Cl	SENP8 block-1 44 | SENP8 inh conf inactive
COc1ccc(-c2cc(C(F)(F)F)c3c(=O)n(-c4ccccc4)[nH]c3n2)cc1	SENP8 block-1 40.8 | SENP8 inh conf inactive
Cc1cc(C)nc(NC(=NCCc2c[nH]c3ccccc23)NC(=O)C(C)(C)C)n1	SENP8 block-1 46 | SENP8 inh conf inactive
CCCCOC(=O)C1=C(C)NC2(O)c3ccccc3C(=O)C12O (stereo not given)	SENP8 block-1 46.5 | SENP8 inh conf 65.0
C[n+]1ccc(/C=C/c2ccccc2O)c2ccccc21	none
CS(=O)(=O)N1CCN(c2nc3ccc(Cl)cc3s2)CC1	none
